Assays:
[1] = system: Rattus norvegicus; test: In vivo inhibition of formalin induced flinching after intra paw dosing of compound at 300 ug
[2] = system: Mus musculus; test: Effective dose that induced platform sedation after subcutaneous administration in mice; assay type: functional; details: sc
Method in brief: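 Mice screened first for baseline latency to step fully off a slightly raised platform (11 × 8 × 3 cm); animals with baseline >15 s excluded. Drug or vehicle (20% aqueous creamaphor) given s.c. at back of neck; latency retested 20 min later, 30 s cut-off. % sedation = (test − baseline)/(30 s − baseline) × 100; ED50 from dose–response.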

SMILES	Inhibition [1] [%]	ED50 [2] [mg/kg]
CN(C(=O)Cc1ccc(C(F)(F)F)cc1)[C@H](CN1CCCC1)c1cccc(NC(=O)CCC(=O)O)c1	73	47
CN(C(=O)Cc1ccc(C(F)(F)F)cc1)[C@H](CN1CCCC1)c1cccc(NS(N)(=O)=O)c1	73	13
CN(C(=O)Cc1ccc(C(F)(F)F)cc1)[C@H](CN1CCCC1)c1cccc(NS(C)(=O)=O)c1	77	89
CN(C(=O)Cc1ccc(C(F)(F)F)cc1)[C@H](CN1CCCC1)c1ccccc1	92	0.13
COc1cccc(C(CN2CCCC2)N(C)C(=O)Cc2ccc(C(F)(F)F)cc2)c1 (racemic)	99	
CN(C(=O)Cc1ccc(C(F)(F)F)cc1)C(CN1CCCC1)c1cccc(O)c1 (racemic)	99	
CN(C(=O)Cc1ccc(C(F)(F)F)cc1)C(CN1CCCC1)c1cccc(OCC(=O)O)c1 (racemic)	93	> 300
CN(C(=O)Cc1ccc(C(F)(F)F)cc1)C(CN1CCCC1)c1cccc(OCC(=O)OC(C)(C)C)c1 (racemic)	84	140
CN(C(=O)Cc1ccc(Cl)c(Cl)c1)C(CN1CCCC1)c1cccc(OCC(=O)O)c1 (stereo not given) [ICI-204448]		5.2

Source: ChEMBL document CHEMBL1144321, “Synthesis and evaluation of novel peripherally restricted kappa-opioid receptor agonists” (Bioorg Med Chem Lett, 2005)
